Results on 3 compounds are retold here after ChEMBL document CHEMBL1134691, “3-Phenyl-5-acyloxymethyl-2H,5H-furan-2-ones: synthesis and biological activity of a novel group of potential antifungal drugs” (2001).

Each structure is given as a SMILES string. In brackets after ≈: the same amount, converted by molar mass. Where only a bound is given, the exact number is not on record here.

In assay [1] the test system is Candida albicans. Nature of the assay: Inhibition of Candida albicans ATCC 44859 growth for 24 hours in vitro. In kind it is functional. To be noted: Candida albicans, ATCC 44859, 24 h; read-out: MIC. Put shortly: (§1)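 NCCLS M27-A broth microdilution in RPMI 1640 with L-glutamine and 0.165 M MOPS, pH 7.0. Isolates kept on Sabouraud dextrose agar. Inoculum 5 × 10^3 cfu/mL final. Compounds were diluted in DMSO (≤2% final) and tested in 2-fold dilutions of 1000–0.24 µmol/L. Incubation at 35 °C, OD540 read at 24 and 48 h. MIC = 80% growth inhibition versus control; assays run twice in duplicate.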

Assay [2] deals with Aspergillus fumigatus. As to the kind of experiment: Inhibition of Aspergillus fumigatus 231 growth for 24 hours in vitro. It is filed as functional. The conditions noted are these: Aspergillus fumigatus, 24 h; read-out: MIC. Put shortly:
(§2)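 Filamentous isolates tested by microdilution per NCCLS M27-A in RPMI 1640 plus L-glutamine, buffered with 0.165 M MOPS to pH 7.0. Final inoculum 5 × 10^3 cfu/mL. Compounds in DMSO (final ≤2%), 2-fold series over 1000–0.24 µmol/L. Plates held at 35 °C and read visually after 24 and 48 h. MIC taken as 80% inhibition of control growth; determined twice in duplicate.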

Assay [3] relates to Candida albicans. Nature of the assay: Inhibition of Candida albicans ATCC 90028 for 48 hours in vitro. It is filed as functional. The conditions noted are these: Candida albicans, ATCC 90028, 48 h; read-out: MIC. Put shortly: as §1
For assay [4], the system named is Candida tropicalis. As to the kind of experiment: Inhibition of Candida tropicalis 156 growth for 48 hours in vitro. In kind it is functional. The conditions noted are these: Candida tropicalis, 48 h; read-out: MIC. Put shortly: as §1
The subject of assay [5] is Candida parapsilosis. Nature of the assay: Inhibition of Candida parapsilosis ATCC 22019 growth for 24 hours in vitro. The conditions noted are these: Lodderomyces parapsilosis, ATCC 22019, 24 h; read-out: MIC. In kind it is functional. Summed up:
as §1

In assay [6] the test system is Nakaseomyces glabratus. Nature of the assay: Inhibition of Candida glabrata 20/I growth for 48 hours in vitro. It is filed as functional. The conditions noted are these: Nakaseomyces glabratus, 48 h; read-out: MIC. Put shortly:
as §1

The subject of assay [7] is Pichia kudriavzevii. Nature of the assay: Inhibition of Candida krusei E28 growth for 48 hours in vitro. It is filed as functional. The conditions noted are these: Pichia kudriavzevii, 48 h; read-out: MIC. Put shortly:
as §1

In assay [8] the test system is Lichtheimia corymbifera. As to the kind of experiment: In vitro inhibition of Absidia corymbifera 272 growth for 24 hours. In kind it is functional. The conditions noted are these: Lichtheimia corymbifera, 24 h; read-out: MIC. Put shortly:
as §2

For assay [9], the system named is Candida parapsilosis. As to the kind of experiment: Inhibition of Candida parapsilosis ATCC 22019 growth for 48 hours in vitro. In kind it is functional. The conditions noted are these: Lodderomyces parapsilosis, ATCC 22019, 48 h; read-out: MIC. Summed up:
as §1

For assay [10], the system named is Pichia kudriavzevii. Nature of the assay: Inhibition of Candida krusei E28 growth for 24 hours in vitro. In kind it is functional. The conditions noted are these: Pichia kudriavzevii, 24 h; read-out: MIC. Put shortly:
as §1

Assay [11] relates to Candida albicans. As to the kind of experiment: Inhibition of Candida albicans ATCC 90028 for 24 hours in vitro. It is filed as functional. To be noted: Candida albicans, ATCC 90028, 24 h; read-out: MIC. Summed up:
as §1

In assay [12] the test system is Trichosporon beigelii. Nature of the assay: Inhibition of Trichosporon beigelli 1188 for 24 hours in vitro. In kind it is functional. The conditions noted are these: Trichosporon beigelii, 24 h; read-out: MIC. Summed up: (§3)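 Microdilution following NCCLS M27-A. Medium: RPMI 1640 with L-glutamine, 0.165 M MOPS, pH 7.0. Final inoculum 5 × 10^3 cfu/mL. Compounds dissolved in DMSO, final ≤2%, serially halved from 1000 to 0.24 µmol/L. Incubated at 35 °C and read at 24 and 48 h. MIC defined as 80% inhibition of control growth; run twice in duplicate.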

Assay [13] is described as follows: Inhibition of Trichophyton mentagrophytes 445 growth for 120 hours in vitro. In kind it is functional, Arthroderma benhamiae. To be noted: Trichophyton benhamiae, 120 h; read-out: MIC. Put shortly: (§4)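 Dermatophyte grown in MOPS-buffered (0.165 M, pH 7.0) RPMI 1640 containing L-glutamine, in an M27-A microdilution format. Inoculum 5 × 10^3 cfu/mL final. Compounds from DMSO stocks (≤2% final), 2-fold dilutions 1000–0.24 µmol/L. Incubated at 35 °C, growth judged visually at 72 and 120 h. MIC endpoint is 80% inhibition relative to control; measured twice in duplicate.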

For assay [14], the system named is Clavispora lusitaniae. Nature of the assay: Inhibition of Candida lusitaniae 2446/I growth for 48 hours in vitro. It is filed as functional. To be noted: Clavispora lusitaniae, 48 h; read-out: MIC. Summed up: as §1
In assay [15] the test system is Pichia kudriavzevii. As to the kind of experiment: Inhibition of Candida krusei ATCC 6258 growth for 24 hours in vitro. In kind it is functional. The conditions noted are these: Pichia kudriavzevii, ATCC 6258, 24 h; read-out: MIC. Put shortly:
as §1

Assay [16] deals with Nakaseomyces glabratus. Nature of the assay: Inhibition of Candida glabrata 20/I growth for 24 hours in vitro. In kind it is functional. To be noted: Nakaseomyces glabratus, 24 h; read-out: MIC. Put shortly: as §1
Assay [17] deals with Pichia kudriavzevii. Nature of the assay: Inhibition of Candida krusei ATCC 6258 growth for 48 hours in vitro. It is filed as functional. The conditions noted are these: Pichia kudriavzevii, ATCC 6258, 48 h; read-out: MIC. Summed up: as §1
For assay [18], the system named is Lichtheimia corymbifera. Nature of the assay: In vitro inhibition of Absidia corymbifera 272 growth for 48 hours. In kind it is functional. To be noted: Lichtheimia corymbifera, 48 h; read-out: MIC. Summed up: as §2
The subject of assay [19] is Aspergillus fumigatus. As to the kind of experiment: Inhibition of Aspergillus fumigatus 231 growth for 48 hours in vitro. It is filed as functional. To be noted: Aspergillus fumigatus, 48 h; read-out: MIC. Summed up:
as §2

The nature of assay [20]: Inhibition of Trichophyton mentagrophytes 445 growth for 72 hours in vitro. It is filed as functional, Arthroderma benhamiae. To be noted: Trichophyton benhamiae, 72 h; read-out: MIC. Summed up: as §4
Assay [21] relates to Clavispora lusitaniae. Nature of the assay: Inhibition of Candida lusitaniae 2446/I growth for 24 hours in vitro. In kind it is functional. To be noted: Clavispora lusitaniae, 24 h; read-out: MIC. Summed up:
as §1

In assay [22] the test system is Candida albicans. Nature of the assay: Inhibition of Candida albicans ATCC 44859 growth for 48 hours in vitro. It is filed as functional. To be noted: Candida albicans, ATCC 44859, 48 h; read-out: MIC. Summed up: as §1
In assay [23] the test system is Candida tropicalis. As to the kind of experiment: Inhibition of Candida tropicalis 156 growth for 24 hours in vitro. The conditions noted are these: Candida tropicalis, 24 h; read-out: MIC. It is filed as functional. Summed up:
as §1

Assay [24] relates to Trichosporon beigelii. As to the kind of experiment: Inhibition of Trichosporon beigelli 1188 for 48 hours in vitro. In kind it is functional. The conditions noted are these: Trichosporon beigelii, 48 h; read-out: MIC. Summed up:
as §3

For orientation: MIC means the lowest concentration that inhibits growth of the organism. For the compound `O=C1OC(CO)C=C1c1ccc(Br)cc1` (configuration not stated), the MIC is 31.2 µM (≈ 8.41 µg/mL) in assay [1]; 62.5 µM (≈ 16.8 µg/mL) in assay [2]; 250 µM (≈ 67.3 µg/mL) in [3]; 500 µM (≈ 135 µg/mL) in assay [4]; 250 µM (≈ 67.3 µg/mL) in assay [5]; 125 µM (≈ 33.6 µg/mL) in [6]. For the same compound, the minimum inhibitory concentration (MIC) in assay [7] stood at 500 µM (≈ 135 µg/mL); in assay [8], 250 µM (≈ 67.3 µg/mL); in assay [9], 500 µM (≈ 135 µg/mL); in assay [10], 500 µM (≈ 135 µg/mL); in assay [11], 250 µM (≈ 67.3 µg/mL); in assay [12], 125 µM (≈ 33.6 µg/mL). The minimum inhibitory concentration (MIC) stood at 15.6 µM (≈ 4.21 µg/mL) in assay [13]; 250 µM (≈ 67.3 µg/mL) in assay [14]; 500 µM (≈ 135 µg/mL) in assay [15]; 125 µM (≈ 33.6 µg/mL) in [16]; 1000 µM (≈ 269 µg/mL) in assay [17]; 250 µM (≈ 67.3 µg/mL) in [18]. Besides, the MIC in assay [19] is 125 µM (≈ 33.6 µg/mL); in [20], 15.6 µM (≈ 4.21 µg/mL); in assay [21], 250 µM (≈ 67.3 µg/mL); in assay [22] it was 62.5 µM (≈ 16.8 µg/mL); in assay [23], 250 µM (≈ 67.3 µg/mL); in assay [24], 500 µM (≈ 135 µg/mL).
On to `COc1ccc(C2=CC(COC(=O)c3ccc(Cl)cc3)OC2=O)cc1` (configuration not stated), for which the MIC was 1.95 µM (≈ 0.7 µg/mL) in assay [1]; 31.2 µM (≈ 11.2 µg/mL) in assay [2]; 62.5 µM (≈ 22.4 µg/mL) in assay [3]; 125 µM (≈ 44.8 µg/mL) in assay [4]; 62.5 µM (≈ 22.4 µg/mL) in [5]; 125 µM (≈ 44.8 µg/mL) in assay [6]. Further, the MIC in assay [7] was 62.5 µM (≈ 22.4 µg/mL); in assay [8], 31.2 µM (≈ 11.2 µg/mL); in assay [9] it was over 125 µM; in [10], 31.2 µM (≈ 11.2 µg/mL); in assay [11], 31.2 µM (≈ 11.2 µg/mL); in assay [12], over 125 µM. Moreover, the MIC came out at 15.6 µM (≈ 5.61 µg/mL) in assay [13]; 125 µM (≈ 44.8 µg/mL) in [14]; 31.2 µM (≈ 11.2 µg/mL) in [15]; 62.5 µM (≈ 22.4 µg/mL) in assay [16]; 62.5 µM (≈ 22.4 µg/mL) in assay [17]; 62.5 µM (≈ 22.4 µg/mL) in assay [18]. The MIC is 125 µM (≈ 44.8 µg/mL) in assay [19]; 7.81 µM (≈ 2.8 µg/mL) in assay [20]; 62.5 µM (≈ 22.4 µg/mL) in assay [21]; 15.6 µM (≈ 5.61 µg/mL) in assay [22]; 31.2 µM (≈ 11.2 µg/mL) in assay [23]; over 125 µM in [24].
As to `COc1ccc(C2=CC(COC(C)=O)OC2=O)cc1` (configuration not stated), the MIC is under 0.98 µM in [1]; 3.91 µM (≈ 1.03 µg/mL) in assay [2]; 31.2 µM (≈ 8.2 µg/mL) in [3]; 62.5 µM (≈ 16.4 µg/mL) in assay [4]; 31.2 µM (≈ 8.2 µg/mL) in [5]; 31.2 µM (≈ 8.2 µg/mL) in assay [6]. Moreover, the MIC in [7] amounted to 125 µM (≈ 32.8 µg/mL); in [8], 62.5 µM (≈ 16.4 µg/mL); in [9], 62.5 µM (≈ 16.4 µg/mL); in assay [10], 62.5 µM (≈ 16.4 µg/mL); in [11] it was 31.2 µM (≈ 8.2 µg/mL); in assay [12] it was 62.5 µM (≈ 16.4 µg/mL). Besides, the MIC stood at 7.81 µM (≈ 2.05 µg/mL) in assay [13]; 62.5 µM (≈ 16.4 µg/mL) in assay [14]; 62.5 µM (≈ 16.4 µg/mL) in [15]; 31.2 µM (≈ 8.2 µg/mL) in assay [16]; 125 µM (≈ 32.8 µg/mL) in assay [17]; 62.5 µM (≈ 16.4 µg/mL) in assay [18]. The MIC in [19] came out at 31.2 µM (≈ 8.2 µg/mL); in [20] it was 7.81 µM (≈ 2.05 µg/mL); in assay [21], 31.2 µM (≈ 8.2 µg/mL); in [22] it was 15.6 µM (≈ 4.1 µg/mL); in assay [23] it was 31.2 µM (≈ 8.2 µg/mL); in [24] it was 62.5 µM (≈ 16.4 µg/mL).
